From PubChem
A selection: hits, their analogues and other compounds. The true share with any hit is near 0.63%.
TRPML3 agonist – agonists of human TRPML3 channel; Q8TDD5; HEK293 TRPML3-YFP, Fluo-8 calcium fluorescence; 100% = the carbachol control signal; activation, % at 3 µM; 0.29% of 220,000 active; AID 1448;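 active = activation above its plate's cutoff, the mean activation of the plate's test wells plus 3 SD, cut at about 12% in these data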
Target sequence (Q8TDD5 whole entry, looked up): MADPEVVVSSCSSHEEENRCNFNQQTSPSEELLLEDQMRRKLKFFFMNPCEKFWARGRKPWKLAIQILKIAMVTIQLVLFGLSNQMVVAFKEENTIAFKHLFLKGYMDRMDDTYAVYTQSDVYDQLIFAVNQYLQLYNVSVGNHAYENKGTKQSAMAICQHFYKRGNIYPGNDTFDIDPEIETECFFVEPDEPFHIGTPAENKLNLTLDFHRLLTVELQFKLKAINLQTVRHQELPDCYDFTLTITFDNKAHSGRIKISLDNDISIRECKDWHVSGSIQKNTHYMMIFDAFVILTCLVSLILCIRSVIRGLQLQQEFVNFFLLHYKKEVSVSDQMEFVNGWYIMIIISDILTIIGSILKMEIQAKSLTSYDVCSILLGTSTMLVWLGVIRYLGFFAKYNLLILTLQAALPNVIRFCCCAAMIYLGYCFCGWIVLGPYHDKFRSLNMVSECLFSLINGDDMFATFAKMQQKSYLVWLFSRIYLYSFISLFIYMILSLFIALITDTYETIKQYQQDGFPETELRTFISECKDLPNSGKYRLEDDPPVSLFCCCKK
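system = HEK293 cells stably carrying human TRPML3-YFP | doses = one concentration, 3 µM nominal, 0.3% DMSO | timing = dye loading 1 h 37 °C then 30 min ambient, 125 s read | detection = Fluo-8 calcium dye fluorescence, ex 470-495, em 515-575 nm | benchmarks = high control carbachol 87 µM, low control DMSO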
IDE inh – inhibitors of human insulin-degrading enzyme in cells; P14735; 0.41% of 320,000 active; HEK cells, FAbetaB cleavage, fluorescence polarization; AID 434962; inhibition, % at 5.59 µM;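 active = percent inhibition above the average of all tested compounds plus 3 SD, set per screening campaign, cut at about 16% in these data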;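 also: IDE supplied by intact live HEK cells; FP after avidin binding of uncleaved biotin substrate so inhibition keeps polarization high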
IDE cell activ – activators of human insulin-degrading enzyme in cells; HEK cells, FAbeta-B cleavage, fluorescence polarization; 0% vehicle, 100% cell-free pure enzyme wells; activation, % at 5.96 µM; 0.073% of 340,000 active; AID 493087;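 active = activation above the mean of all tested compounds plus 3 SD, set per screening campaign, cut at about 17% in these data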
TRPN1 ag – activates the zebrafish TRPN1 channel. HEK293 zebrafish TRPN1-YFP, Fluo-8 calcium fluorescence; 100% = response to 87 µM carbachol. activation, % at 3 µM. 0.18% of 220,000 active;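 active = activation above its plate's cutoff, the mean activation of test wells on that plate plus 3 SD, cut at about 19% in these data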
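Material: zebrafish TRPN1-YFP in HEK293 cells. Doses: one dose of 3 µM, 0.3% DMSO. Incubation: dye 1 h 37 °C plus 30 min RT. Measured by: intracellular calcium fluorescence with Fluo-8.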
IDE cell inh cf – confirmation of human insulin-degrading enzyme inhibitors in cells | shares compounds with IDE inh | HEK cells, FAbetaB cleavage, fluorescence polarization | inhibition, % at 5.59 µM | 51% of 1,200 active | AID 435028;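 active = mean inhibition across triplicate wells above the cutoff set by the earlier primary insulin-degrading enzyme screen, cut at about 16% in these data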
HEK cytotox – HEK cell cytotoxicity, counter-screen for IDE inhibitors | shares compounds with IDE inh | HEK293 cytotoxicity, ATP luminescence | inhibition, % at 5.59 µM | 28% of 1,200 active; in the data active = inhibition above about 22%
Hits are given with their value; – = inactive; · = not tested or not shown.

SMILES	TRPML3 agonist	IDE inh	IDE cell activ	TRPN1 ag	IDE cell inh cf	HEK cytotox
COc1cc(/C=C2\SC(=S)N(NC(=O)c3ccccc3O)C2=O)ccc1O	·	119.9	–	·	112.6	–
CC(C)(C)NC(=O)CSc1nc(-c2ccc(F)cc2)cs1	–	16.5	–	–	–	–
COc1ccccc1CCNC(=O)C(=O)NCCC1CCCCN1S(=O)(=O)c1ccccc1 (configuration not stated)	·	16.4	–	·	–	–
Cc1cc(/C=C2/C(=O)N(C)C(=S)N2C)ccc1N1CCCC1	–	26	–	–	51	–
O=C1C2CCCN2C(=S)N1c1cc(Cl)ccc1Cl (configuration not stated)	·	·	–	·	·	·
N#C/C(=C/c1ccc(N2CCCCC2)o1)C(=O)Nc1ccc(Cl)cc1	38.8	71.4	–	28.2	63.6	33.7
Cc1ccc(NC(=O)c2sc3nc(C)cc(C)c3c2N)cc1	·	21	–	·	–	–
O=C(NC[C@@H]1CCCO1)c1cccc2c1C(=O)c1ccc(N3CCOCC3)cc1S2(=O)=O	·	–	–	·	·	·
Cc1cc(C)cc(C(=O)Nc2ccc(NC(=O)c3cccs3)cc2)c1	·	18.8	–	·	–	–
Cc1cccc(C(=O)NC(=S)NNC(=O)c2cccs2)c1	–	–	–	–	·	·
O=C1NC(=S)CN1c1ccccc1	–	23.8	–	–	–	–
Cn1cc(/C=C2\SC(=S)N(NC(=O)c3ccccc3)C2=O)c2ccccc21	–	27.6	–	–	46.2	–
O=C(NN=Cc1c(O)ccc2ccccc12)c1ccncc1	·	·	–	·	·	·
S=c1[nH]nc(Nc2cccc(Cl)c2)s1	–	17	–	–	–	–
CCC1CCCN1Cn1cnc2c([nH]c3ccc(Cl)cc32)c1=O (configuration not stated)	–	17.2	–	–	–	–
CCNC(=O)CN(c1ccccc1OC)S(=O)(=O)c1cccs1	–	–	–	–	·	·
CCOc1cc2[nH]c(=S)n(CCCC(=O)NCc3ccccn3)c(=O)c2cc1OCC	·	–	–	·	·	·
CC1(C)CC(=O)C=C(Nc2ccc(Cl)c(Br)c2)C1	·	–	–	·	·	·
Cc1c(C)n2c(SCC(=O)Nc3cccc4ccccc34)nnc2[nH]c1=O	·	–	–	·	·	·
O=C(N/N=C/c1c(O)n(-c2ccc(Cl)cn2)c(=O)c2ccccc12)c1ccncc1	–	21.6	–	–	37.8	–
C/C(=N/NC(=O)CN1CCN(Cc2ccccc2Cl)CC1)c1cccnc1	–	23.4	–	–	–	–
O=C(CCC(=O)N1CCOCC1)NCCc1ccccc1	·	–	–	·	·	·
O=C(O)CC12CC3CC(C1)CC(n1ncc(NCc4ccc(F)cc4Cl)c(Cl)c1=O)(C3)C2	–	28	–	–	21	–
Cc1ccc(-c2cc(C(=O)Nc3ccc(S(=O)(=O)N4CC(C)OC(C)C4)cc3)[nH]n2)c(O)c1 (configuration not stated)	–	20	–	–	–	32
N#C/C(=C/c1ccc(N2CCOCC2)o1)c1nc2ccccc2[nH]1	–	35.5	–	–	26.0	28.5
SMILES	TRPML3 agonist	IDE inh	IDE cell activ	TRPN1 ag	IDE cell inh cf	HEK cytotox
C#CCOCCOCCOCCNc1nc(N2CCOCC2)nc(N2CCN(C(=O)CCCCCCCCCCNC(=O)[C@H]([C@@H](C)CC)n3cc(CCCCN=C(N)N)nn3)CC2)n1	·	–	–	·	·	·
OC(CNCC1CCCO1)COc1ccc(OCC(O)CNCC2CCCO2)cc1 (configuration not stated)	–	–	–	–	·	·
CC(=Nc1cccc(O)c1)c1sc2ccccc2c1O	–	27	–	–	65	–
O=C(O)CC12CC3CC(C1)CC(n1ncc(NCc4ccccc4Cl)c(Cl)c1=O)(C3)C2	–	39	–	–	20	–
O=C(N/N=C/c1c(O)ccc2ccccc12)c1cccnc1	·	62.9	–	·	64.1	75.8
CC(C)(C)C(=O)N1CCN(c2ccnc3cc(Cl)ccc23)CC1	·	33.6	–	·	16.6	–
CC(=Nc1ccc(C)cc1)c1sc2ccccc2c1O	–	25	–	–	44	–
Cn1c(/C=C/c2cccc(Br)c2)nc2ccccc2c1=O	·	19	–	·	–	–
Cc1ccc(-c2[nH]ncc2C(=O)c2cccc(F)c2)c(O)c1	·	–	–	·	·	·
Cc1cc(C)nc(NN2C(=O)/C(=C/c3ccc(O)cc3)SC2=S)n1	–	76.2	–	–	148.1	–
CCOc1ccc(S(=O)(=O)N2CCN(C)CC2)c(C)c1C	–	–	–	–	·	·
Cc1ccsc1/C=N/NC(=O)C1C(=O)NCC1c1ccccc1 (configuration not stated)	–	–	·	–	·	·
Cc1nc2ccccc2n1S(=O)(=O)c1cc(C(=O)O)ccc1Cl	·	–	–	·	·	·
Cc1ccc(C2C=C(c3ccccc3)Nc3ncnn32)cc1 (configuration not stated)	·	–	–	·	·	·
O=C(/C=C/c1ccccc1)Nc1ccc(N2CCCCC2)cc1	–	–	–	–	·	·
CC1=CC(C)(C)Nc2ccc(OC(=O)c3ccco3)cc21	–	50	–	–	42	120
COc1ccc(Cl)cc1NC(=O)CN(C)C(=O)Cc1ccc2c(c1)CCC2	·	18	–	·	19	–
COc1cc(/C=C2\NC(=S)N(C)C2=O)ccc1O	–	–	–	–	·	·
Cc1cccc(NC(=S)NNc2ncc(C(F)(F)F)cc2Cl)c1	–	–	–	–	·	·
O=C(CN1CCN(Cc2ccccc2Cl)CC1)N/N=C/C=C/c1ccccc1[N+](=O)[O-]	–	22.1	–	–	–	–
COc1ccc([C@H]2CC(=O)C=C(c3cc4ccccc4s3)C2)cc1OC	·	–	–	·	·	·
C(=Cc1c[nH]c2ccccc12)c1nccc2ccccc12	·	·	–	·	·	·
Cc1cc(/C=C2\NC(=S)N(C)C2=O)ccc1N1CCCC1	12	88	–	32	96	–
Cc1cc(Cl)ccc1C(=O)C1CCCN(C(=O)c2cncs2)C1 (configuration not stated)	·	–	–	·	·	·
CCOC(=O)c1c(C)[nH]c(C(=O)Cn2nnc(-c3ccccc3Cl)n2)c1C	–	18.8	–	–	–	–
SMILES	TRPML3 agonist	IDE inh	IDE cell activ	TRPN1 ag	IDE cell inh cf	HEK cytotox
CCCCC(=O)Nc1ccc2c(c1)nc(CN1CCN(C(=O)OCC)CC1)n2C	·	–	–	·	·	·
O=C(NN1C(=O)/C(=C/c2ccc(O)c([N+](=O)[O-])c2)SC1=S)c1ccccc1Cl	–	–	–	–	·	·
O=C(NCCc1ccc(Cl)cc1Cl)c1cncc(Br)c1	·	–	–	·	·	·
CCOC(=O)c1c(C)[nH]c(C(=O)NCc2ccco2)c1C	–	–	·	–	·	·
CCOC(=O)c1c(C)n(-c2ccc(C)cc2)c2ccc(OCC(O)CNCC3CCCO3)cc12 (configuration not stated)	–	17	–	–	–	–
COc1cc(/C=C(\C#N)C(=O)NCCc2ccccc2)cc(OC)c1O	–	44	–	–	76	–
